Compound activity (PubChem)
Hits are enriched below; roughly 1.9% of the tested compounds scored in any of these assays.
GAA850 FXN act: activators of GAA850 frataxin (FXN) promoter. AID 540364. 360,000 compounds, 0.56% hits. activation, % at 6 µM. HEK293 lucGAA850 FXN promoter luciferase reporter, 24 h; percent of 10 µM SAHA response;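 active means activation above the average of all compounds screened plus 3 SD, cutoff fixed separately per campaign, cut at about 7.5% in these data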
procasp7 counter: activates human procaspase-7, counter-screen for procaspase-3 activators. recombinant procaspase-7, Ac-DEVD-pNA absorbance 405 nm; D23A/D198A/D206A triple mutant, cannot self-cleave; scale: DMSO 0, 5 µM enzyme 100. activation, % at 8.5 µM. P55210. 330,000 compounds, 0.093% hits;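 active means percent activation above the screen-wide mean plus 3 SD, cut at about 25% in these data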
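signal = Epi-absorbance of released pNA at 405 nm, two timepoints | assay system = Uncleavable procaspase-7 mutant enzyme | reagent = Ac-DEVD-pNA substrate, 400 µM as added | times = 1 h enzyme–compound preincubation and 2 h substrate reaction, both 25 °C | benchmarks = low DMSO alone, high DMSO plus 5 µM PC-7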
Neddyl block: cullin neddylation inhibition. P61081+Q13564. TR-FRET cullin neddylation, biochemical. inhibition, % at 25 µM. 360,000 compounds, 0.58% hits. AID 651699; in the data active means inhibition above about 36%
Target sequence (P61081 whole entry, looked up): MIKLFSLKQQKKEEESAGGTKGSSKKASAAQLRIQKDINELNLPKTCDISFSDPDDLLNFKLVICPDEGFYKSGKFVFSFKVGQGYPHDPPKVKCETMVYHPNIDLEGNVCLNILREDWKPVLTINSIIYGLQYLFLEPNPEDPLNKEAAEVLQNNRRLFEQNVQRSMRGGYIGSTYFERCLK
Target sequence (Q13564 whole entry, looked up): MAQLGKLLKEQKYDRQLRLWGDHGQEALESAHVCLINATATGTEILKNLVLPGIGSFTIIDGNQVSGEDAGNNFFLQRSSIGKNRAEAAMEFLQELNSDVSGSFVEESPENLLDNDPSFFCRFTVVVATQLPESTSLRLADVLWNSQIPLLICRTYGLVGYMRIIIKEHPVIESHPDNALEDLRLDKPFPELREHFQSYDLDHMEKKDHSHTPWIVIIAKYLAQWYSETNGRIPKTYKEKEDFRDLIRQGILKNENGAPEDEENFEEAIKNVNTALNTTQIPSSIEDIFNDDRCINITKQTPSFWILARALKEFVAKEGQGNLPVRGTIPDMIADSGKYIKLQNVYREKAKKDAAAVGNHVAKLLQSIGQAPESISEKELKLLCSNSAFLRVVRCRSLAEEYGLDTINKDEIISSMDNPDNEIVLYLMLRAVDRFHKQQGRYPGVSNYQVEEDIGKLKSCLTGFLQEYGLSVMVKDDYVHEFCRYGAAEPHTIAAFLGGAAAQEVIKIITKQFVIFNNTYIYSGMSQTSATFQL
procasp3 activ: activators of human procaspase-3; P42574; recombinant procaspase-3 D3A, Ac-DEVD-pNA absorbance 405 nm; activation, % at 8.5 µM; 330,000 compounds, 0.11% hits;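 active means activation above the mean of all tested compounds plus 3 SD, cut at about 21% in these data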
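Evaluation: percent activation relative to control range; Material: Procaspase-3 D3A mutant, all three cleavage aspartates alanine; Compound: single dose, 8.5 µM nominal compound, 0.8% DMSO; Replication: one well per compound; Signal: absorbance at 405 nm, 0 and 120 min; Schedule: 1 h preincubation plus 2 h reaction at 25 °C.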
HIF act: HIF pathway transcriptional activation; U2OS HRE-luciferase reporter, luminescence; normalized: DMSO 0%, desferrioxamine 100%; activation, % at 7.5 µM (by protocol); 300,000 compounds, 0.32% hits; AID 1910;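 active means mean activation of at least 10% of the iron chelator positive control signal, with at least half of replicates also reaching 10%; inconclusive means mean and replicate majority disagree about reaching 10%; inactive means mean and most replicates under 10%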
Calb FLC: C. albicans growth modulation with fluconazole; C. albicans CaCi-2 + fluconazole, Alamar Blue growth, 48 h; growth inhibition, % (no concentration beside the values); 300,000 compounds, 0.57% hits;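 active means growth inhibition above about 58% in most replicates, limit read from the data, passing the limit was not always enough; inconclusive means exactly half the replicates above a set limit; inactive means most replicates below a set limit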;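 further: all wells also contain fluconazole at 8 µg/ml as a sub-toxic cotreatment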
GAA30 FXN cntr: GAA30 FXN promoter activation counter-screen | shares compounds with GAA850 FXN act | HEK293 lucGAA30 FXN promoter luciferase, 24 h; DMSO = 0%, 5 µM ipriflavone = 100% | activation, % at 6 µM | 1,900 compounds, 66% hits;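 active means mean activation above the mean of solvent-only control wells plus 3 SD, cut at about 22% in these data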;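 further: counterscreen of GAA850 promoter hits where activity marks nonselective or luminescence artifacts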
FXN GAA850 conf: confirmation of GAA850 frataxin (FXN) promoter activators | shares compounds with GAA850 FXN act | HEK293 lucGAA850 FXN promoter luciferase reporter, 24 h; 100% = activation by SAHA | activation, % at 6 µM | 1,900 compounds, 86% hits;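 active means mean activation above a set limit taken from the primary screen, cut at about 8% in these data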
Large screens that a line does not name were inactive (follow-up assays come after a bar, where shown).

Cc1ccc(N/N=C(\C#N)C(=N)N2CCCCC2)cc1	none
COc1ccccc1CNc1ccc(Br)cn1	none
COc1ccc(NC(=S)Nc2ccccn2)cc1	GAA850 FXN act 8.3 | GAA30 FXN cntr 108.5 | FXN GAA850 conf 31.7
CCc1cc(C(=O)N/N=C/c2ccc(O)cc2O)c2ccccc2n1	HIF act 29
c1cnc2c(SCc3ccc(-c4nnco4)cc3)cccc2c1	GAA850 FXN act 8.4 | GAA30 FXN cntr 73.9 | FXN GAA850 conf 26.6
CCN1C(=O)[C@H]2[C@@H](c3ccc(-c4ccc(OC)cc4)c(OC)c3)N[C@@](C)(C(=O)OC)[C@H]2C1=O	none (not shown: Neddyl block)
COc1ccccc1CNC(=O)CSc1nnc2ccc(-c3cccnc3)nn12	none
N#CCSc1ccc2nc(-c3ccccc3)cn2n1	GAA850 FXN act 7.7 (not shown: Neddyl block) | GAA30 FXN cntr 119 | FXN GAA850 conf 31
Cc1cc(C)n2nc(/C(C#N)=C/c3ccccn3)c(C#N)c2n1	GAA850 FXN act 16, Neddyl block 40 | GAA30 FXN cntr 32 | FXN GAA850 conf 37
CCN(C(=O)COC(=O)/C=C/c1c(C)nn(-c2ccccc2)c1C)c1c(N)n(Cc2ccccc2)c(=O)[nH]c1=O	none (no result: procasp7 counter, procasp3 activ, HIF act, Calb FLC)
O=C(NCc1ccccc1)c1nc(S(=O)(=O)Cc2ccccc2)ncc1Cl	GAA850 FXN act 17 | GAA30 FXN cntr inactive | FXN GAA850 conf 28
Cc1cccc(CN2CCN(C3CN(C4CCCCC4)S(=O)(=O)C3)CC2)c1 (stereo not drawn)	none (no result: GAA850 FXN act, procasp7 counter, procasp3 activ, HIF act, Calb FLC)
CCC(C)[C@H](NS(=O)(=O)c1ccc(C)cc1)C(=O)N1CCC(C(=O)N2CCC(C(N)=O)CC2)CC1 (stereo partly drawn)	GAA850 FXN act 19 | GAA30 FXN cntr inactive | FXN GAA850 conf inactive
CC1CNC(=S)N(c2ccccc2)C1=O (stereo not drawn)	none (no result: procasp7 counter, procasp3 activ, HIF act, Calb FLC)
CC(=O)Nc1ccc(-c2ccnc3c2CC(C)(C(=O)Nc2cccc(C(F)(F)F)c2)O3)cc1 (stereo not drawn)	none (no result: procasp7 counter, procasp3 activ, HIF act, Calb FLC)
CN(C)Cc1ncccc1Oc1nc2cc(-c3cccc(Cl)c3)sc2c(=O)n1C	none (no result: procasp7 counter, procasp3 activ, HIF act, Calb FLC)
COc1ccc([C@H]2C[C@@H](O)[C@H](n3cc(C4CC4)nn3)CN2Cc2cccs2)cc1	none (no result: procasp7 counter, procasp3 activ, HIF act, Calb FLC)
Nc1ncnc2c1ncn2C1OC(C(=O)NC2CC2)C(O)C1O (stereo not drawn)	GAA850 FXN act 9.7 (no result: HIF act, Calb FLC) | GAA30 FXN cntr 25.9 | FXN GAA850 conf 14.9
Cn1cc(-c2csc(C(O)(c3ccccc3)C(F)(F)F)n2)cn1 (stereo not drawn)	none (no result: procasp7 counter, procasp3 activ, HIF act, Calb FLC)
O=Cc1cc2cc3c(cc2nc1Cl)OCCO3	none (no result: GAA850 FXN act, Neddyl block)
CC1CCN(C(=O)CN2C(=O)c3cccc4cccc(c34)C2=O)CC1	none
Cc1cc(-c2ccc(N3CCOCC3)cc2)nc2ccccc12	GAA850 FXN act 8.0 (not shown: Neddyl block) | GAA30 FXN cntr 130 | FXN GAA850 conf 50
Oc1csc(Cc2nc(-c3ccc4ccccc4c3)cs2)n1	GAA850 FXN act 10 | GAA30 FXN cntr 63 | FXN GAA850 conf 43
O=S(=O)(NCC(Nc1ccc(Cl)cc1)c1ccccc1)c1ccc(Cl)cc1 (stereo not drawn)	GAA850 FXN act 8.5 | GAA30 FXN cntr inactive | FXN GAA850 conf 10.0
COc1ccc(OC)c2nc(-c3ccc4c(c3)OCO4)ccc12	GAA850 FXN act 9.5 (not shown: Neddyl block) | GAA30 FXN cntr 124.3 | FXN GAA850 conf 44.2
Brc1ccc(/C=N/Nc2nncc(-c3ccccc3)n2)o1	none (no result: GAA850 FXN act, Neddyl block)
CN(C)CCNC(=O)c1cccc2nc3cccc(F)c3nc12	GAA850 FXN act 25.0 (no result: procasp7 counter, procasp3 activ, HIF act, Calb FLC) | GAA30 FXN cntr inactive | FXN GAA850 conf 141.6
CC(/C=N/NC(=O)c1sc(N)nc1C)=C\c1ccccc1	GAA850 FXN act 8.1 | GAA30 FXN cntr 116 | FXN GAA850 conf 41
COc1ccc2c(c1)C1OCCC1C(c1ccco1)N2 (stereo not drawn)	none (not shown: Neddyl block)
O=C(O/N=C1/CCCc2occc21)c1ccc(F)cc1	none
COc1ccccc1NS(=O)(=O)c1cc([N+](=O)[O-])ccc1N/N=C/c1sc(N2CCOCC2)nc1-c1ccccc1	none
C=CCn1c(-c2cccs2)nc2ccccc21	none (not shown: Neddyl block, HIF act, Calb FLC)
CCOC(=O)c1c(CSc2ccccc2)oc2cc(Br)c(O)c(CN(C)C)c12	GAA850 FXN act 8.2 | GAA30 FXN cntr inactive | FXN GAA850 conf 9.7
CC(=O)Nc1ccc(NC(=O)CSc2nc(=O)n(Cc3cccnc3)c3c2CCC3)cc1	none (no result: procasp7 counter, procasp3 activ, HIF act, Calb FLC)
COc1ccc([C@@H]2[C@@H]3C(=O)N(C(C)(C)C)C(=O)[C@@H]3[C@]3(CC(C)C)C(=O)N(c4ccccc4)C(=O)N23)cc1	GAA850 FXN act 15 | GAA30 FXN cntr 40 | FXN GAA850 conf 18
Clc1ccc(CN(Cc2ccccc2)C(c2cccs2)c2nnnn2C2CCCC2)cc1 (stereo not drawn)	none
COc1cc(NC(=O)CN2c3cccc4cccc(c34)S2(=O)=O)cc(OC)c1OC	none
COc1cccc(-c2cnc3c(NC=O)cc(-c4ccc(N5CCN(C)CC5)cc4)cn23)c1	GAA850 FXN act 8.8 (no result: procasp7 counter, procasp3 activ, HIF act, Calb FLC) | GAA30 FXN cntr 83.2 | FXN GAA850 conf 40.0
COc1cccc(-c2cnc3c(NC=O)cc(-c4ccccc4)cn23)c1	none (no result: procasp7 counter, procasp3 activ, HIF act, Calb FLC)
CC(C)OC(=O)N(C)C[C@@H]1OCc2cnnn2CCCC(=O)N([C@H](C)CO)C[C@@H]1C	none (no result: procasp7 counter, procasp3 activ, HIF act, Calb FLC)
CC(C)C[C@H]1CNC(=O)C(=O)N1C[C@H]1CCCN1C[C@H](CC(C)C)N1C[C@H](Cc2ccccc2)N(CCc2ccccc2)C(=O)C1=O	none (no result: GAA850 FXN act, procasp7 counter, procasp3 activ, HIF act, Calb FLC)
O=C(c1cccc(NS(=O)(=O)c2ccccc2)c1)N1CCCCC1	none
CSc1cccc(NC(=O)c2cc(S(=O)(=O)N3CCc4ccccc43)cn2C)c1	none
Cc1ccc(/C=N/Nc2ncnc3nc[nH]c23)cc1	GAA850 FXN act 16.7 | GAA30 FXN cntr 123.5 | FXN GAA850 conf 55.6
CC1=CN2C(=N)/C(=C/c3ccc([N+](=O)[O-])o3)C(=O)N=C2S1	GAA850 FXN act 12.4 | GAA30 FXN cntr inactive | FXN GAA850 conf inactive
COc1ccc(C2=NN(C(=O)COC(=O)c3ccc(S(C)(=O)=O)c([N+](=O)[O-])c3)C(c3ccco3)C2)cc1 (stereo not drawn)	GAA850 FXN act 13 (no result: HIF act, Calb FLC) | GAA30 FXN cntr inactive | FXN GAA850 conf 19
CC(C)c1nc2sc3c(NCc4ccco4)ncnc3c2c2c1COC(C)(C)C2	GAA850 FXN act 8.1 | GAA30 FXN cntr inactive | FXN GAA850 conf 8.0
